# Most compounds without a hit are left out; they make up all but 3.5% or so of the library.
# MrgX1 ag – agonists of human MrgX1 receptor. Q96LB2. MrgX1-HEK293 cells, Fluo-4 calcium fluorescence, agonist mode; hits give high values. B-score at 10 µM. actives 0.44% (n = 310,000). AID 588627;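 active = calcium response B-score plate-corrected fluorescence ratio at least 3 library SD, with starting fluorescence B-score inside 5 SD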
# Target sequence (Q96LB2 whole entry, looked up): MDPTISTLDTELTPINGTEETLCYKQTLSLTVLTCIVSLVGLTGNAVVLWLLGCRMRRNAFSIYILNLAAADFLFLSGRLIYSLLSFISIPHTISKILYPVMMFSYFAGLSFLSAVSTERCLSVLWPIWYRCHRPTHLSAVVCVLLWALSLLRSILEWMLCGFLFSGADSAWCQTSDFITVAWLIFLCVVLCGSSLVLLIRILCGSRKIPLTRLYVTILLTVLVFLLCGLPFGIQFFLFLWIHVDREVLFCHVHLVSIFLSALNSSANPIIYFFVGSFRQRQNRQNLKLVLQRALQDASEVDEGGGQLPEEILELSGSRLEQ
#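 Material: HEK293 cells stably expressing human MrgX1 receptor | Quantity: 15,000 cells per well | Times: Cells plated overnight, dye loaded 0.5 h 37 °C, 0.5 h room temperature | Measured by: Kinetic Fluo-4 NW fluorescence of intracellular calcium | Control set: Positive and negative controls per plate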
# RGS4 inh – human RGS4 inhibition | P49798 | HEK293 M3R/RGS4 inducible, Fluo-4 calcium flux; hits give high values; triggered by carbachol at its EC20 | B-score at 10 µM | actives 0.45% (n = 310,000) | AID 463165;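 active = B-score, a plate-corrected calcium signal, over three deviations above library mean, with baseline fluorescence within five deviations of library mean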;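 note: RGS4 expression induced by doxycycline in cells with stable M3 receptor; B-score is computed from the integrated fluorescence ratio over baseline after carbachol; higher B-score means a larger calcium signal and so more RGS4 inhibition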
# Target sequence (P49798 whole entry, looked up): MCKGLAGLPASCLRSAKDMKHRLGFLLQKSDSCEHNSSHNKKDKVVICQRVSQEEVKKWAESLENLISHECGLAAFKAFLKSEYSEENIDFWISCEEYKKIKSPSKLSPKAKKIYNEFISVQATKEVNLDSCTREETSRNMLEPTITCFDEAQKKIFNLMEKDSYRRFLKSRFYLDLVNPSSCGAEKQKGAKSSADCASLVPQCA
# RGS4 act – potentiators or activators of RGS4; HEK293 M3R/inducible RGS4, carbachol calcium flux Fluo4; hits give low values; B-score at 10 µM; actives 0.92% (n = 310,000);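 active = B-score of the integrated calcium signal more than 4 SD below the library mean, with starting fluorescence not abnormally high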;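 note: negative B-score means reduced calcium response which marks RGS4 activation or potentiation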
#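 test system = HEK293 cells with stable M3R and inducible RGS4 | schedule = recording 10 s baseline at 1 Hz, 100 s post-agonist | technique = Fluo4-AM (2 µM) calcium-flux fluorescence, kinetic read | measure = Agonist-evoked peak-minus-minimum fluorescence over baseline, integrated ratio, B score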
# MrgX1 PAM – human MrgX1 positive allosteric modulation, primary screen; Q96LB2; MrgX1-HEK293, Fluo-4 calcium flux, FDSS; hits give high values; B-score at 10 µM; actives 0.63% (n = 310,000); AID 588675;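 active = plate-corrected calcium response at least 3 library SD above typical, normal starting fluorescence, not activating the receptor alone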;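 note: compound read alongside a low EC10 to EC30 dose of BAM8-22 agonist; peak minus trough fluorescence over baseline measured at the second addition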
# MrgX1 antag – antagonists of human MrgX1 receptor; Q96LB2; MRGX1-HEK293 calcium flux, Fluo-4, BAM8-22 antagonism; hits give low values; B-score at 10 µM; actives 1.3% (n = 310,000);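 active = calcium-response B-score plate-corrected more than 3 library SD below zero, starting fluorescence within 5 deviations, no agonist response on first addition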;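 note: peak minus trough fluorescence over baseline after final BAM8-22 challenge near maximal dose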
# MrgX1 antag conf – human MrgX1 receptor antagonism, re-confirmation screen; remaining BAM8-22 calcium response % of control (hits give low values), % at 10 µM; MrgX1-HEK293, BAM8-22 calcium flux, Fluo-4; hits give low values; actives 19% (n = 2,300); AID 602420; shares compounds with MrgX1 antag;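 active = remaining agonist calcium response no higher than 100% minus 3 SD of agonist-only control wells, with starting fluorescence near control levels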;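 note: agonist BAM8-22 given at a near maximal EC90 to ECmax level; peak minus minimum fluorescence divided by baseline after agonist addition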
# HEK293 Ca flux – activity in parental HEK293 cells lacking MrgX1. shares compounds with MrgX1 antag. Fluo-4 calcium fluorescence, FDSS. fluorescence ratio F(max-min)/F0 at 10 µM. actives 2% (n = 4,000);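 active = duplicate-averaged calcium fluorescence ratio at least three times the standard deviation of buffer wells, a nonspecific response in parental cells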
# HEK293 Ca counter – MrgX1 allosteric activator counter-screen hit in parental HEK293 cells; shares compounds with MrgX1 antag; parental HEK293 calcium flux, Fluo-4 fluorescence ratio; hits give high values; fluorescence ratio F(max-min)/F0 at 10 µM; actives 0.4% (n = 4,000); AID 624114;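 active = calcium fluorescence ratio, averaged over duplicates, at least 3 SD of the buffer-well ratio, meaning a nonspecific response in receptor-free cells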;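 note: untransfected parental HEK293 lacking MrgX1 used as counterscreen for MrgX1 allosteric activators; fluorescence change taken during the second addition on a kinetic imager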
# HEK293 Ca cntr2 – counter-screen for MrgX1 activators: effect in parental HEK293 cells. Fluo-4 calcium fluorescence (FDSS); hits give high values. actives 8.7% (n = 4,000). fluorescence ratio F(max-min)/F0 at 10 µM. AID 624115. shares compounds with MrgX1 antag;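 active = calcium fluorescence ratio at least three times the spread of buffer wells, meaning a non-specific response in parental cells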
# * hit, by the source's call; i = inactive; . = no result given.
SMILES,MrgX1 ag,RGS4 inh,RGS4 act,MrgX1 PAM,MrgX1 antag,MrgX1 antag conf,HEK293 Ca flux,HEK293 Ca counter,HEK293 Ca cntr2
COC(=O)c1ccc(NS(=O)(=O)c2ccccc2)o1,i,i,i,i,i,.,.,.,.
CC(=O)c1sc(NC(=O)CN2C(=O)NC3(CCCC3)C2=O)nc1-c1ccccc1,i,i,i,i,-6.4*,i,i,i,i
O=C(c1nc2nc(-c3ccccc3)cc(C(F)(F)F)n2n1)N1CCOCC1,i,i,i,i,-5.5*,85%*,i,i,i
Cc1ccc2[nH]c3c(c2c1)CCc1cn[nH]c1-3,i,i,i,i,-4.9*,i,i,i,i
O=C(CSc1nnc(CNC(=O)c2ccccc2)o1)Nc1ccc2c(c1)OCCO2,i,i,i,i,-5.6*,i,i,i,i
CCOC(=O)C1CCN(C(=O)CCCCn2c(=O)[nH]c3ccccc3c2=O)CC1,i,i,i,i,i,.,.,.,.
COC(=O)COc1cccc2c(=O)n(CC(=O)N3CCCc4ccccc43)ccc12,i,i,i,i,-8.9*,i,i,i,i
CCc1ccc(N2CC(C(=O)Nc3cc(C)ccc3F)CC2=O)cc1 (stereo not given),i,i,i,i,-6.9*,i,i,i,i
CC(C)[C@H]1COCCS(=O)(=O)N1Cc1ccccc1F,i,i,i,i,-5.3*,i,i,i,i
CNC(=O)c1ccccc1-c1ccccc1,i,i,i,i,-5.3*,i,i,i,i
Cc1ccc(-c2cc(C(=O)Nc3ccc(S(=O)(=O)Nc4ncccn4)cc3)c3ccccc3n2)cc1,i,i,i,i,-5.7*,i,i,i,i
CC(=O)Nc1cccc(C(=O)OC(C)C(=O)NC(=O)NC2CCCCC2)c1 (stereo not given),i,i,i,i,-9.9*,i,i,i,i
CC1=CC(=O)C(C(C)C)=C/C1=N/OS(=O)(=O)c1ccccc1,i,i,-8.2*,i,-14*,i,i,i,i
CCc1sc(NC(=O)COC)nc1-c1ccccc1,i,i,i,i,-4.6*,i,i,i,i
Cc1ccc2nc(SCCC#N)nc(C)c2c1,i,i,i,i,-8.1*,i,i,i,i
CC(C)(C)c1ccc(C(=O)N2CCCC2c2cccs2)cc1 (stereo not given),i,i,i,i,i,.,.,.,.
Nc1ccc(N2C(=O)c3ccccc3C2=O)c(Cl)c1,i,.,.,i,i,.,.,.,.
CN(C)c1ccc(/C=C/c2ccc3ccccc3n2)cc1,i,i,i,i,-6.9*,i,0.55*,i,i
CCC(Sc1ncccc1C(=O)O)C(=O)N1CCCC1 (stereo not given),i,i,i,i,i,.,.,.,.
COC(=O)CSc1cc([N+](=O)[O-])cc2c1c(C1OCCO1)nn2-c1ccccc1,i,i,i,i,i,.,.,.,.
COc1ccc2c(c1OC)C(=O)OC2Nc1nc(-c2cc3cc(Br)ccc3oc2=O)cs1 (stereo not given),i,i,i,i,i,.,.,.,.
COCCCNC(=O)c1cccc(NC(=O)c2ccccc2)c1,i,i,i,i,-5.6*,83%*,i,i,i
C/C=C/c1ccc(Oc2nnnn2-c2ccc(C(=O)O)cc2)c(OC)c1,i,i,i,i,-4.6*,i,i,i,i
Cc1csc(OCc2ccc(C#N)cc2)n1,i,i,i,i,i,.,.,.,.
O=C(Nc1ccc(N2CCN(C(=O)c3ccccc3F)CC2)cc1)c1cncc(Br)c1,i,i,i,i,i,.,.,.,.
SMILES,MrgX1 ag,RGS4 inh,RGS4 act,MrgX1 PAM,MrgX1 antag,MrgX1 antag conf,HEK293 Ca flux,HEK293 Ca counter,HEK293 Ca cntr2
Nc1c(S(=O)(=O)c2cccs2)c2nc3ccccc3nc2n1CC1CCCO1 (stereo not given),i,.,.,i,-7*,i,i,i,i
COc1ccc(-c2csc(NC(=O)c3cc(C)oc3C)n2)cc1OC,i,i,i,i,-4.9*,71%*,i,i,i
CCCn1c(=O)c(C(=O)NCCc2ccccc2)c(O)c2ccccc21,i,i,i,i,i,.,.,.,.
O=C(c1cccc(C(=O)N2CCN(c3ncccn3)CC2)c1)N1CCN(c2ncccn2)CC1,i,i,i,i,i,.,.,.,.
COc1ccc(N=C2S/C(=C\c3ccc(OCC(=O)O)cc3)C(=O)N2CCc2c[nH]c3ccccc23)cc1,.,i,i,.,.,.,.,.,.
O=C(Nc1ccc2c(c1)OCCO2)c1cc(-c2ccccc2)nc2ccccc12,i,i,i,i,-5*,i,i,i,i
COc1cc(/C=C2\SC(=S)N(Nc3ccccc3)C2=O)ccc1O,i,i,i,i,i,.,.,.,.
N#Cc1ccccc1OCC(=O)Nc1ccccc1C(=O)NC1CC1,i,i,i,i,i,.,.,.,.
COc1nc(N/N=C/c2ccc(C)cc2)nc(N2CCCCC2)n1,i,i,i,i,i,.,.,.,.
Cc1ccc(S(=O)(=O)N(C)C)cc1NC(=O)Cn1c(CN2CCOCC2)nc2ccccc2c1=O,i,i,i,i,-4.9*,i,i,i,i
COc1ccc(C(=O)NC2CCN(CC(=O)N3CCCCC3)CC2)cc1,i,i,i,i,i,.,.,.,.
OC(CC#CCN1CCCC1)(c1ccccc1)c1ccccc1,i,i,i,i,i,.,.,.,.
Cc1ccc(S(=O)(=O)CCC(=O)NCc2ccccc2F)cc1,i,i,i,i,i,.,.,.,.
CCC(C)NC(=O)C1c2ccccc2C(=O)N(c2ccc(OC)cc2)C1c1ccc(OC)cc1 (stereo not given),i,i,i,i,-6.5*,i,i,i,i
